Calls of active or inactive are those of the source. The calls are words filed in the database; no cut-off is given here.

We go through 5 compounds from ChEMBL document CHEMBL1151912, “ACE inhibitors hypothesis generation for selective design, synthesis and biological evaluation of 3-mercapto-2-methyl-propanoyl-pyrrolidine-3-imine derivatives as antihypertensive agents” (2009).

The subject of assay [1] is Felis catus. Put plainly: Antihypertensive activity in anesthetized normotensive cat assessed as mean reduction of diastolic blood pressure at 0.00246 mmol/kg. Type of assay: functional, Artery.
The test system of assay [2] is Felis catus. Put plainly: Antihypertensive activity in anesthetized normotensive cat assessed as mean reduction of systolic blood pressure at 0.00246 mmol/kg. Type of assay: functional, Artery.
The subject of assay [3] is Felis catus. Put plainly: Antihypertensive activity in anesthetized normotensive cat assessed as mean reduction of diastolic blood pressure at 0.00246 mmol/kg relative to control. The assay is classed as functional, Artery. On the set-up: scale not given: the % may be the effect or the level left. The essentials: (§1)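 Normotensive adult cats dosed at 0.00246 mmol/kg. Systolic and diastolic blood pressure recorded in mmHg and reported as mean ± SE. The value is the mean % change from the control group. Significance versus control was tested at p < 0.05.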

Assay [4] deals with Felis catus. Put plainly: Antihypertensive activity in anesthetized normotensive cat assessed as mean reduction of systolic blood pressure at 0.00246 mmol/kg relative to control. The assay is classed as functional, Artery. On the set-up: scale not given: the % may be the effect or the level left. The essentials:
as §1

In assay [5] the test system is Felis catus. Put plainly: Hypotensive activity in anesthetized normotensive cat at 0.0014 mmol/kg. Type of assay: functional, organism-based.
For assay [6], the system named is Felis catus. Put plainly: Hypotensive activity in anesthetized normotensive cat at 0.0012 mmol/kg. Type of assay: functional, organism-based.
The subject of assay [7] is Felis catus. Put plainly: Hypotensive activity in anesthetized normotensive cat at 0.00285 mmol/kg. The assay is classed as functional, organism-based.
For assay [8], the system named is Felis catus. Put plainly: Hypotensive activity in anesthetized normotensive cat at 0.0031 mmol/kg. Type of assay: functional, organism-based.

For `COc1ccc(CC2C(=O)CCN2C(=O)C(C)CS)cc1` (centres undefined), the Diastolic blood pressure with Felis catus [1] came out at 115 mmHg. In addition, the Systolic blood pressure in the assay with Felis catus [2] was determined as 104.9 mmHg. The results for the Activity with Felis catus [3] and in the assay on Felis catus [4] were 8% and 21.67%, respectively. Besides, in the assay on Felis catus [5], the outcome was Active.

Take `C[C@H](CS)C(=O)N1CCC[C@H]1C(=O)O` [CAPTOPRIL]: the Diastolic blood pressure in the assay with Felis catus [1] came to 97.6 mmHg. Moreover, the Systolic blood pressure in the assay with Felis catus [2] is 105.9 mmHg. For the same compound, the Activity amounted to 21.89% in the assay with Felis catus [3] and 20.91% with Felis catus [4].

Take `CCOC(=O)C(C)/N=C1\CCN(C(=O)C(C)CS)C1Cc1ccc(OC)cc1` (centres undefined): the Diastolic blood pressure in the assay on Felis catus [1] is 84 mmHg. In the assay on Felis catus [2], the Systolic blood pressure was 93.3 mmHg. In addition, the Activity with Felis catus [3] came to 32.8%; with Felis catus [4], 30.37%. Also, in the assay on Felis catus [6], the outcome was Active.

On to `COc1ccc(CC2/C(=N/CCO)CCN2C(=O)C(C)CS)cc1` (centres undefined), for which the Diastolic blood pressure in the assay with Felis catus [1] turned out to be 113.7 mmHg. In the assay with Felis catus [2], the Systolic blood pressure is on record as 106 mmHg. In addition, the Activity in the assay with Felis catus [3] came to 9%; in the assay on Felis catus [4], 20.83%. Also, in the assay on Felis catus [7], the outcome was Active.

With `COc1ccc(CC2/C(=N/O)CCN2C(=O)C(C)CS)cc1` (centres undefined), the Diastolic blood pressure in the assay on Felis catus [1] was determined as 109.7 mmHg. For the same compound, the Systolic blood pressure in the assay with Felis catus [2] was determined as 121.9 mmHg. The figures for the Activity with Felis catus [3] and in the assay with Felis catus [4] were 12.22% and 9%, respectively. Also, the outcome in the assay with Felis catus [8] was Active.
